According to ChEMBL document CHEMBL1128739, “Structure-activity relationships in the 8-amino-6,7,8,9-tetrahydro-3H-benz[e]indole ring system. 2. Effects of 8-amino nitrogen substitution on serotonin receptor binding and pharmacology” (J Med Chem, 1995):
Activity calls are given as the source filed them. The calls are words filed in the database; no cut-off is given here.

What was measured:
[1] = biological target: T1, 5-hydroxytryptamine receptor 1B (Homo sapiens, UniProt P28222); experiment: In vitro binding affinity against cloned mammalian 5-hydroxytryptamine 1D receptor beta expressed in CHO cells, by using [3H]5-HT as radioligand; type: cell-based
T1 sequence (P28222 whole entry): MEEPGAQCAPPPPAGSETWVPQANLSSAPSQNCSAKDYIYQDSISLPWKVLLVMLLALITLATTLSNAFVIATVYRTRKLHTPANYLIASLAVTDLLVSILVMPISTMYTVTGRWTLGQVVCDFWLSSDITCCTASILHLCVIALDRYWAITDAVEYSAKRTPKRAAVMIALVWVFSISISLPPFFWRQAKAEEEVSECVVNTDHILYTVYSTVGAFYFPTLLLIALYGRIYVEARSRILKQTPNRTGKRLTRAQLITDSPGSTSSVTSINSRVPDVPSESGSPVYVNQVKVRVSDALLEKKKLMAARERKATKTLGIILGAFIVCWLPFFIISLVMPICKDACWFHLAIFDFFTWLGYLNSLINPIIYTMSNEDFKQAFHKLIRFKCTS
In short: (§1)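 Membranes from CHO cells stably expressing the cloned receptor, made by mechanical disruption in ice-cold Tris/EDTA/EGTA pH 7.4 and differential centrifugation. [3H]serotonin at 1.7 nM in 50 mM Tris, 5 mM MgCl2, 0.1% ascorbic acid, pH 7.4. 11 drug concentrations in duplicate, 1 h at room temperature protected from light, then filtration. Excess serotonin defines nonspecific binding. One-site IC50 fit, Ki by Cheng-Prusoff.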

[2] = biological target: 5-hydroxytryptamine receptor 1D (Homo sapiens, UniProt P28221); experiment: In vitro binding affinity against cloned mammalian 5-hydroxytryptamine 1D receptor alpha expressed in CHO cells, by using [3H]5-HT as radioligand; type: cell-based
5-hydroxytryptamine receptor 1D, sequence (P28221 whole entry): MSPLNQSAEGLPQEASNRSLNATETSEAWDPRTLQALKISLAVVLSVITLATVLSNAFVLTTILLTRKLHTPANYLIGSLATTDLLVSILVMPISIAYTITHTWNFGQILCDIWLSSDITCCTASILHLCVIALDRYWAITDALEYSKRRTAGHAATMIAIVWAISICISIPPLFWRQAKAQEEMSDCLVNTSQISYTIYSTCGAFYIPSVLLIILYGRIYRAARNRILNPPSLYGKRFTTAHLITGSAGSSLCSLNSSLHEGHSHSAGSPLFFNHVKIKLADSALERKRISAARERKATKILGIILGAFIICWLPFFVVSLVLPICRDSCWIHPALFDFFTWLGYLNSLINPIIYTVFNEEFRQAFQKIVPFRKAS
In short: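 Competition binding on CHO-cell membranes (20-60 μg protein) in 50 mM Tris, 5 mM MgCl2, 0.1% ascorbic acid, pH 7.4. Nonspecific binding defined with excess serotonin. 11 drug concentrations, each in duplicate. Incubated 1 h at room temperature, protected from light, then filtered and scintillation counted. IC50 taken from a one-site fit; Ki by Cheng-Prusoff.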

[3] = biological target: T2, D(2) dopamine receptor (Rattus norvegicus, UniProt P61169); experiment: Binding affinity rat Dopamine receptor D2 expressed in CHO-K1 cells by [3H]U-86170 displacement.; type: cell-based
T2 sequence (P61169 whole entry): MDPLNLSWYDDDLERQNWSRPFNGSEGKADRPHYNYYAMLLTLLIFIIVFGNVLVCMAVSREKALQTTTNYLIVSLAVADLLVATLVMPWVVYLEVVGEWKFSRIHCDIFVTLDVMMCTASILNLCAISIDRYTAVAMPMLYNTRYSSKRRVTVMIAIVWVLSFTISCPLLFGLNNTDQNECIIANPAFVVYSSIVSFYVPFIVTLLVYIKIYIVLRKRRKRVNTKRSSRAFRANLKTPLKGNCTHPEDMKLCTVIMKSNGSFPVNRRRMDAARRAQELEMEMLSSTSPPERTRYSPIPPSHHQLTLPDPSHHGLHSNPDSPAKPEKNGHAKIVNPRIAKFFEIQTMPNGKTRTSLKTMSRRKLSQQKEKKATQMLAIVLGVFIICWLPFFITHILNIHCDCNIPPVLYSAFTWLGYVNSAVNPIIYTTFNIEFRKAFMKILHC

[4] = biological target: D(3) dopamine receptor (Rattus norvegicus, UniProt P19020); experiment: In vitro binding affinity against cloned mammalian Dopamine receptor D3 expressed in CHO cells by, using [3H]-spiperone as radioligand; type: cell-based; settings: read-out: Ki
D(3) dopamine receptor, sequence (P19020 whole entry): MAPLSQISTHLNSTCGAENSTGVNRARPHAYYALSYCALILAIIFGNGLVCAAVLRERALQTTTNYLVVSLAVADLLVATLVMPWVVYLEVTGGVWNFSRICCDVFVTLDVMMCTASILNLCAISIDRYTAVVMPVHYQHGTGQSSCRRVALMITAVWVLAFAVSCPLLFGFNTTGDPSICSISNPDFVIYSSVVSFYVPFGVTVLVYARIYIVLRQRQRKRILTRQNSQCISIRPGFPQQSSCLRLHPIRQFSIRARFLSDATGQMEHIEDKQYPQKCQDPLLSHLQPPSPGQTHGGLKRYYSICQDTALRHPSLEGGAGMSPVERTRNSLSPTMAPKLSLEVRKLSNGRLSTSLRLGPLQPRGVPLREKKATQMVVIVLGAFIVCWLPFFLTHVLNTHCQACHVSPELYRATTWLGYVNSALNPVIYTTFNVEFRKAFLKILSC

[5] = biological target: T1, 5-hydroxytryptamine receptor 1B; experiment: The compound was tested in vitro for binding affinity against cloned mammalian 5-hydroxytryptamine 1D receptor beta expressed in CHO cells, by using [3H]5-HT as radioligand; type: cell-based; set-up: concentration or dose not given beside the values; settings: concentration not given here; in short: as §1
[6] = system: Rattus norvegicus; experiment: In vivo changes in different brain area levels of 5-HTP in reserpinized rat corpus striatum.; type: functional
In short: (§2)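 Male Sprague-Dawley rats (200-300 g) pretreated with reserpine 5 mg/kg sc 18 h before. Injection volume 5 mL/kg at neutral pH. Brain-region 5-HTP measured by HPLC with electrochemical detection. Dose-response curves used four to six doses, n = 4.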

[7] = system: Rattus norvegicus; experiment: The compound was tested in vivo for biochemical effect against the changes in different brain area levels of DOPA in reserpinized rat corpus striatum; type: functional
In short: (§3)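 Male Sprague-Dawley rats (200-300 g) pretreated with reserpine 5 mg/kg sc 18 h before. Injection volume 5 mL/kg, test solutions at neutral pH. DOPA and 5-HTP in limbic system, striatum and hemispheres measured by HPLC with electrochemical detection. Dose-response curves from four to six dose levels (n = 4) per brain area.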

[8] = system: Rattus norvegicus; experiment: In vivo changes in different brain area levels of 5-HTP in reserpinized rat limbic system.; type: functional; in short: as §2
[9] = system: Rattus norvegicus; experiment: The compound was tested in vivo for biochemical effect against the changes in different brain area levels of DOPA in reserpinized rat limbic system; type: functional
In short: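 Rats (male Sprague-Dawley, 200-300 g) received reserpine 5 mg/kg sc 18 h before. Injections 5 mL/kg at neutral pH. DOPA accumulation measured by HPLC with electrochemical detection as an index of DA or NE synthesis rate. Four to six dose levels, n = 4. ED50 from a sigmoidal fit.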

[10] = system: Rattus norvegicus; experiment: In vivo for biochemical effect against brain area levels of 5-HTP in reserpinized rat hemispheres (mainly cortex).; type: functional; in short: as §3
[11] = system: Rattus norvegicus; experiment: The compound was tested in vivo for biochemical effect against the changes in different brain area levels of DOPA in reserpinized rat hemispheres (mainly cortex)at dose 12.5 uM/kg; inactive; type: functional, organism-based; in short: as §3
[12] = biological target: T2, D(2) dopamine receptor; experiment: In vitro binding affinity against cloned mammalian Dopamine receptor D2 expressed in CHO cells using [3H]U-86170 as radioligand; type: cell-based; settings: read-out: Ki
In short: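 Membranes from CHO cells (20-60 μg protein) in 20 mM HEPES, 10 mM MgSO4, pH 7.4. Nonspecific binding defined with excess haloperidol. 11 concentrations, each in duplicate. Incubated 1 h at room temperature, then filtered and counted. IC50 from a one-site competition fit, converted to Ki by Cheng-Prusoff.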

[13] = system: Rattus norvegicus; experiment: (§4) The compound was tested in vivo for biochemical effect against the changes in different brain area levels of DOPA in reserpinized rat limbic system at dose 12.5 uM/kg; Partial effect; type: functional, organism-based; in short: as §3
[14] = system: Rattus norvegicus; experiment: The compound was tested in vivo for biochemical effect against the changes in different brain area levels of DOPA in reserpinized rat hemispheres (mainly cortex)at dose 12.5 uM/kg; Inactive; type: functional, organism-based
[15] = system: Rattus norvegicus; experiment: The compound was tested in vivo for biochemical effect against the changes in different brain area levels of DOPA in reserpinized rat corpus striatum at dose 12.5 uM/kg; Inactive; type: functional, organism-based; in short: as §3
[16] = system: Rattus norvegicus; experiment: The compound was tested in vivo for biochemical effect against the changes in different brain area levels of DOPA in reserpinized rat limbic system at dose 3.1 uM/kg; Inactive; type: functional, organism-based; in short: as §3
[17] = system: Rattus norvegicus; experiment: The compound was tested in vivo for biochemical effect against the changes in different brain area levels of DOPA in reserpinized rat corpus striatum at dose 3.1 uM/kg; Inactive; type: functional, organism-based; in short: as §3
[18] = system: Rattus norvegicus; experiment: The compound was tested in vivo for biochemical effect against the changes in different brain area levels of DOPA in reserpinized rat hemispheres (mainly cortex)at dose 3.1 uM/kg; Inactive; type: functional, organism-based; in short: as §3
[19] = system: Rattus norvegicus; experiment: as §4; type: functional, organism-based; remark: listed apart in the source
[20] = system: Rattus norvegicus; experiment: The compound was tested in vivo for biochemical effect against the changes in different brain area levels of DOPA in reserpinized rat corpus striatum at dose 12.5 uM/kg; Partial effect; type: functional, organism-based; in short: as §3

Compound | Ki [1] | Ki [2] | Ki [3] | Ki [4] | Ki [12] | also measured
CCCN(CCCOc1cccc(Cl)c1)C1CCc2ccc3[nH]ccc3c2C1 (stereo not given) | 243 nM | 13 nM | 15 nM | 20 nM |  | 
CCCN(CCCCN1C(=O)CC(C)(C)CC1=O)C1CCc2ccc3[nH]ccc3c2C1 (stereo not given) | 224 nM | 26 nM | 15 nM | 29 nM |  | 
CCCN(CC1CC1)C1CCc2ccc3[nH]ccc3c2C1 (stereo not given) |  | 75 nM | 33 nM | 50 nM |  | inhibition [5]: < 45%; ED50 [6]: 0.11 µmol/kg; ED50 [7]: 1.4 µmol/kg; ED50 [8]: 0.11 µmol/kg; ED50 [9]: 1.18 µmol/kg; ED50 [10]: 0.18 µmol/kg; ED50 [11]: inactive
C=CCN(CCC)C1CCc2ccc3[nH]cc(C=O)c3c2C1 (stereo not given) | 49 nM |  |  | 130 nM | 59 nM | ED50 [13]: Weak activity; ED50 [6]: 0.16 µmol/kg; ED50 [14]: inactive; ED50 [8]: 0.19 µmol/kg; ED50 [10]: 0.19 µmol/kg; ED50 [15]: inactive
CCCN(CCC)C1CCc2ccc3[nH]ccc3c2C1 (stereo not given) |  | 39 nM |  |  |  | 
CCCN(CCCc1ccccc1)C1CCc2ccc3[nH]cc(C=O)c3c2C1 (stereo not given) | 11 nM | 2 nM |  | 42 nM | 13 nM | 
CCCN(CCc1cccs1)C1CCc2ccc3[nH]ccc3c2C1 (stereo not given) |  | 13 nM | 5.5 nM | 5.5 nM |  | inhibition [5]: < 45%
CCCN(CC(C)C)[C@@H]1CCc2ccc3[nH]cc(C=O)c3c2C1 |  | 6.5 nM |  | 100 nM | 28 nM | 
CCCN(CC1CC1)C1CCc2ccc3[nH]cc(C=O)c3c2C1 (stereo not given) | 196 nM | 24 nM |  | 164 nM |  | ED50 [16]: inactive; ED50 [6]: 0.33 µmol/kg; ED50 [17]: inactive; ED50 [8]: 0.23 µmol/kg; ED50 [10]: 0.34 µmol/kg; ED50 [18]: inactive
CCCNC1CCc2ccc3[nH]cc(C=O)c3c2C1 (stereo not given) | 227 nM | 27 nM |  |  | 60 nM | 
CN(C)C1CCc2ccc3[nH]ccc3c2C1 (stereo not given) | 270 nM |  |  | 383 nM |  | 
CCCN(CCCCN1C(=O)CC(C)(C)CC1=O)C1CCc2ccc3[nH]cc(C=O)c3c2C1 (stereo not given) | 115 nM | 9.8 nM |  | 450 nM | 136 nM | 
CCCN(C)C1CCc2ccc3[nH]cc(C=O)c3c2C1 (stereo not given) | 109 nM | 16 nM |  | 258 nM | 151 nM | 
CCCN(CCCc1ccccc1OC)C1CCc2ccc3[nH]cc(C=O)c3c2C1 (stereo not given) | 11 nM | 3.4 nM |  | 84 nM | 14 nM | 
CCCN(CCc1cccs1)C1CCc2ccc3[nH]cc(C=O)c3c2C1 (stereo not given) | 46 nM | 2 nM |  | 48 nM | 25 nM | ED50 [19]: Weak activity; ED50 [6]: 0.044 µmol/kg; ED50 [20]: Weak activity; ED50 [14]: inactive; ED50 [8]: 0.082 µmol/kg; ED50 [10]: 0.11 µmol/kg
CCCN(CCC)CC1CCc2ccc3[nH]ccc3c2C1 (stereo not given) |  |  | > 1000 nM |  |  | 
CCCN(CCc1ccccc1)C1CCc2ccc3[nH]ccc3c2C1 (stereo not given) | 249 nM | 7.4 nM |  | 18 nM | 5.5 nM | 
CN(C)[C@@H]1CCc2ccc3[nH]ccc3c2C1 | 228 nM |  |  | 270 nM |  | 
O=Cc1c[nH]c2ccc3c(c12)CC(N1CCCCCC1)CC3 (stereo not given) |  |  |  |  | > 1000 nM | 
CCCN(CCCCN1C(=O)CC(C)(C)CC1=O)[C@@H]1CCc2ccc3[nH]ccc3c2C1 |  |  | 6.5 nM |  |  | 
CCCN(CCCc1ccccc1OC)C1CCc2ccc3[nH]ccc3c2C1 (stereo not given) | 40 nM | 2.5 nM | 4.8 nM | 10 nM |  | 
CCCN(CCc1ccccc1)C1CCc2ccc3[nH]cc(C=O)c3c2C1 (stereo not given) | 56 nM | 2.8 nM |  | 81 nM | 62 nM | 
CCCNC1CCc2ccc3[nH]ccc3c2C1 (stereo not given) | 483 nM | 69 nM | 48 nM | 115 nM |  | 
CCCN(C)C1CCc2ccc3[nH]ccc3c2C1 (stereo not given) |  | 170 nM | 33 nM | 113 nM |  | inhibition [5]: < 45%
